25 compounds from PubChem BioAssay AID623987 (Broad Institute, 2012) can be followed below.

Assay [1] deals with HeLa viability, CellTiter-Glo ATP luminescence. The assay can be described thus: HeLa cell cytotoxicity, dose response, cytotoxicity control for pyoverdine/PvdQ inhibitor project, CellTiter-Glo luminescence, dry powder, set 3 (AID 623987). The essentials:
(§1)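 Doses: 3-fold compound dilution series from 10 mM stock top. Material: HeLa cells. Technique: CellTiter-Glo luminescence measuring cellular ATP. Times: cells grown 24 h at 37 °C before dosing, 48 h compound exposure.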
For orientation: ATP-based viability assays read luminescence as a measure of living cells.

Assay in assay [2]: as above
The note with it: HeLa viability, CellTiter-Glo ATP luminescence; at 120 µM (top of the series). The essentials: as §1

As usually defined, the IC50 is the point on the concentration scale where inhibition reaches its midpoint.

The source made the active and inactive calls.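 How the source made its calls: active means compounds lowering cell ATP light, with fitted IC50 at most twice the top tested dose; inconclusive means flat curve losing 30 to 70% signal, or poor fit; inactive means the rest.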

Regarding `COCCC(C#N)c1ccc(Cl)cc1` (stereo not given), the IC50 in assay [1] is 94.2 µM.

On to `Clc1ccc(C(c2cccc(Cl)n2)c2nn[nH]n2)cc1` (stereo not given), for which the activity change, negative = toxicity in assay [2] was 1.4% (inactive).

Turning to `CCCCC(C#N)c1ccc(F)cc1` (stereo not given), in assay [2], the activity change, negative = toxicity is -1.79% (inactive).

As for `COCCNC(C#N)c1ccc(Cl)cc1` (stereo not given), in assay [2], the activity change, negative = toxicity is -1.45% (inactive).

For `N#CC(c1ccc(F)cc1)c1cccc(Cl)n1` (stereo not given), the IC50 in assay [1] was > 240 µM (inactive).

In the case of `N#CC(c1ccc(F)cc1)c1cccc(C(F)(F)F)n1` (stereo not given), in assay [2], the activity change, negative = toxicity is 5.55% (inactive).

For the compound `CCCCC(c1ccc(Cl)cc1)c1nn[nH]n1` (stereo not given), in assay [2], the activity change, negative = toxicity is 9.15% (inactive).

`CN(C)CCCC(C#N)c1ccc(F)cc1` (stereo not given): the IC50 in assay [1] is > 240 µM (inactive).

In the case of `N#CC(c1ccc(Cl)cc1)c1cccc(C(F)(F)F)n1` (stereo not given), the activity change, negative = toxicity in assay [2] is 4.48% (inactive).

On to `COCCOCCC(C#N)c1ccc(F)cc1` (stereo not given), for which, in assay [2], the activity change, negative = toxicity was 5.01% (inactive).

Take `CCCCC(C#N)c1ccc(Cl)cn1` (stereo not given): the activity change, negative = toxicity in assay [2] was 13.2% (inactive).

As for `N#CC(c1ccc(Cl)cc1)c1ccccn1` (stereo not given), in assay [2], the activity change, negative = toxicity is 0.002% (inactive).

Turning to `N#CC(c1ccc(Cl)cc1)c1cccc(Cl)n1` (stereo not given), the activity change, negative = toxicity in assay [2] is 3.78% (inactive).

Regarding `N#CC(c1ccc(Cl)cc1)c1ncccc1Cl` (stereo not given), in assay [1], the IC50 was > 240 µM (inactive).

With `N#CC(c1cccc(C(F)(F)F)n1)c1ccc(Cl)cc1F` (stereo not given), in assay [1], the IC50 is > 240 µM (inactive).

In the case of `CCCCC(C#N)c1ccccn1` (stereo not given), the IC50 in assay [1] was > 240 µM (inactive).

In the case of `CCCCC(C#N)c1ccc(Cl)cc1` (stereo not given), the activity change, negative = toxicity in assay [2] is 7.6% (inactive).

Regarding `CN(C)CCCC(C#N)c1ccc(Cl)cc1` (stereo not given), the activity change, negative = toxicity in assay [2] was 6.74% (inactive).

With `COCCOCCC(C#N)c1ccc(Cl)cc1` (stereo not given), the IC50 in assay [1] was > 240 µM (inactive).

Consider `N#CC(c1ccc(C(F)(F)F)c(Cl)n1)c1ccccc1OC(F)(F)F` (stereo not given), for which the IC50 in assay [1] is > 240 µM (inactive).

Take `COCCC(C#N)c1ccc(F)cc1` (stereo not given): the activity change, negative = toxicity in assay [2] is 4.64% (inactive).

For `N#Cc1cccc(C(C#N)c2ccc(F)cc2)n1` (stereo not given), the activity change, negative = toxicity in assay [2] is -2.4% (inactive).

With `CCCCC(C#N)c1ccc(F)cn1` (stereo not given), in assay [2], the activity change, negative = toxicity was 1.98% (inactive).

`N#CC(c1ccc(Cl)cc1)N1CCCC1` (stereo not given): the activity change, negative = toxicity in assay [2] is 24% (inactive).

Turning to `N#CC1c2ccc(Cl)cc2CCc2cccnc21` (stereo not given), the IC50 in assay [1] is > 240 µM (inactive).
